ChEMBL document CHEMBL1125763, “Structure-activity studies of antitumor agents based on pyrrolo[1,2-a]benzimidazoles: new reductive alkylating DNA cleaving agents” (J Med Chem, 1991)

Key:
WiDr = experiment: In vitro inhibition of WiDr colon cancer cell line; type: functional, cell-based; conditions: Homo sapiens
In short: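 Cells plated at 50 000 per well in 96-well trays. Drugs dissolved in DMSO as stock, then diluted in buffer and added to wells. IC50 was calculated from concentration–survival curves over a concentration range giving 0–100% survival.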

A2780 [1] = experiment: In vitro inhibition of 2780/DOX ovarian cancer cell line; type: functional, cell-based; conditions: Homo sapiens
In short: (§1)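 Cell growth inhibition: cells plated at 50 000/well; drugs dissolved in DMSO as stock and diluted in buffer before addition. IC50 taken from concentration-survival curves over a range of concentrations giving 0-100% survival.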

2008/R [2] = experiment: In vitro inhibition of 2008/R ovarian cancer cell line; NA= Not achievable; type: functional, cell-based, Homo sapiens; in short: as §1
2008/S [3] = experiment: In vitro inhibition of 2008/S ovarian cancer cell line; NA= Not achievable; type: functional, cell-based, Homo sapiens; in short: as §1
RPMI-8226 [4] = experiment: In vitro inhibition of […] myeloma cancer cell line; type: functional, cell-based; conditions: Homo sapiens; in short: as §1
SW480 = experiment: In vitro inhibition of SW480 colon cancer cell line; type: functional, cell-based; conditions: Homo sapiens; in short: as §1
A2780 [5] = experiment: In vitro inhibition of 2780/S ovarian cancer cell line; type: functional, cell-based; conditions: Homo sapiens; in short: as §1
2008/S [6] = experiment: In vitro inhibition of 2008/S ovarian cancer cell line; type: functional, cell-based; conditions: Homo sapiens; in short: as §1
RPMI-8226 [7] = experiment: Dose-Response relationship for DNA single-strand cleavage with the compound in human 8226 multiple myeloma cells at a concentration of 0.1 ug/mL x1 hr.; type: functional
RPMI-8226 [8] = experiment: Dose-Response relationship for DNA single-strand cleavage with the compound in human 8226 multiple myeloma cells at a concentration of 1.0 ug/mL x1 hr; type: functional
RPMI-8226 [9] = experiment: Dose-Response relationship for DNA single-strand cleavage with the compound in human 8226 multiple myeloma cells at a concentration of 10 ug/mL x1 hr; type: functional
Ovarian carcinoma cell = experiment: Inhibitory activity against ovarian cancer cell line; NA= Not achievable; type: functional, cell-based, Homo sapiens
In short: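 Fresh human tumor chemosensitivity assay: ovarian cancers removed surgically from patients, minced, and plated on soft agar as a single-cell suspension.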

2008/R [10] = experiment: In vitro inhibition of 2008/R ovarian cancer cell line; type: functional, cell-based; conditions: Homo sapiens; in short: as §1

CC(=O)OC1CCn2c1nc1c2C(=O)C(C)=C(N(C)C)C1=O (configuration not stated)
IC50 (WiDr): 10000 nM

CC(=O)OC1CCn2c1nc1c2C(=O)C(C)=C(NC(=O)CCl)C1=N (configuration not stated)
IC50 (WiDr): 280 nM

CC(=O)OC1CCn2c1nc1c2C(=O)C(C)=CC1=O (configuration not stated)
IC50 (WiDr): 300 nM

CC1=CC(=O)c2nc3n(c2C1=O)CCC3OC(N)=O (configuration not stated)
IC50 (WiDr): 10000 nM

CC(=O)NC1=C(C)C(=O)c2c(nc3n2CCC3OC(C)=O)C1=N (configuration not stated)
IC50 (WiDr): 150 nM

CC(=O)NC1=C(C)C(=O)c2c(nc3n2CCC3)C1=O
IC50 (WiDr): 500 nM

CC1=C(N2CC2)C(=O)c2nc3n(c2C1=O)CCC3
IC50 (WiDr): 15 nM

CC1=C(N2CC2)C(=O)c2nc3n(c2C1=O)CCC3OC(N)=O (configuration not stated)
IC50 (A2780 [1]): 200 nM
IC50 (2008/R [2]): Not Active
IC50 (2008/S [3]): Not Active
IC50 (RPMI-8226 [4]): 140 nM
IC50 (WiDr): 100 nM
IC50 (SW480): 19 nM
IC50 (A2780 [5]): 100 nM

CC(=O)NC1=C(C)C(=O)c2c(nc3n2CCC3)C1=N
IC50 (WiDr): 10000 nM

CC(=O)NC1=C(C)C(=O)c2c(nc3n2CCC3OC(C)=O)C1=O (configuration not stated)
IC50 (WiDr): 6000 nM

CC(=O)NC1=C(C)C(=O)c2c(nc3n2CCC3OC(N)=O)C1=O (configuration not stated)
IC50 (WiDr): 16000 nM

CC1=C(N(C)C)C(=O)c2nc3n(c2C1=O)CCC3OC(N)=O (configuration not stated)
IC50 (WiDr): 13000 nM

CC1=C(N(C)C)C(=O)c2nc3n(c2C1=O)CCC3
IC50 (WiDr): 13000 nM

CC(=O)OC1CCn2c1nc1c2C(=O)C(C)=C(N2CC2)C1=O (configuration not stated)
IC50 (A2780 [1]): 16 nM
IC50 (2008/S [6]): 7 nM
IC50 (RPMI-8226 [4]): 100 nM
Cleavage (RPMI-8226 [7]): 59
Cleavage (RPMI-8226 [8]): 321
Cleavage (RPMI-8226 [9]): 469
IC50 (Ovarian carcinoma cell): Not Active
IC50 (WiDr): 10 nM
IC50 (2008/R [10]): 7 nM
IC50 (SW480): 9 nM
IC50 (A2780 [5]): 0.6 nM

CO[C@@]12[C@H](COC(N)=O)C3=C(C(=O)C(C)=C(N)C3=O)N1C[C@@H]1N[C@@H]12 [MITOMYCIN]
IC50 (A2780 [1]): 200 nM
IC50 (2008/R [2]): Not Active
IC50 (2008/S [3]): Not Active
IC50 (RPMI-8226 [4]): 200 nM
IC50 (WiDr): 10 nM
IC50 (SW480): 7 nM
IC50 (A2780 [5]): 100 nM
